Data as given in ChEMBL document CHEMBL4393692, “Thiazolidinone/thiazole based hybrids - New class of antitrypanosomal agents” (Eur J Med Chem, 2019).

These molecules were tested on Trypanosoma brucei gambiense (assay: Antitrypanosomal activity against bloodstream form of Trypanosoma brucei gambiense Feo reduction in parasite growth after 72 hrs by resazurin dye based fluorescence assay).
Assay type: functional, organism-based
How it was run: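 Bloodstream parasites cultured in HMI9 with 10% FCS at 37°C under 5% CO2. Log-phase cells harvested at 3000xg, plated at 10^5 cells/ml with dilutions from 10 down to 0.625 µg/ml (DMSO stocks) for 72 h. Resazurin added at 45 µM final, fluorescence read after a further 4 h. Inhibition vs DMSO control. IC50 from dose-response curve, mean ± SD of three independent experiments.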

| Compound | IC50 |
| --- | --- |
| C=CCSc1nn2c(/C=N/N=C3\SCC(=O)N3c3ccc(O)cc3)c(-c3ccccc3)nc2s1 | > 20 µM |
| CCc1nn2c(/C=N/N=C3/NC(=O)CS3)c(-c3ccccc3)nc2s1 | 18 µM |
| CCc1nn2c(/C=N/N=C3/NC(=O)C(C)S3)c(-c3ccc(Br)cc3)nc2s1 (stereo not given) | 9.5 µM |
| C=CCSc1nn2c(/C=N/N=C3/NC(=O)C(CC(=O)O)S3)c(-c3ccccc3)nc2s1 (stereo not given) | > 20 µM |
| CCc1nn2c(/C=N/N=C3\SC(CCOC(C)=O)C(=O)N3c3ccc(O)cc3)c(-c3ccc([N+](=O)[O-])cc3)nc2s1 (stereo not given) | 11.1 µM |
| CCc1nn2c(/C=N/N=c3/[nH]c(-c4ccc([N+](=O)[O-])cc4)cs3)c(-c3ccccc3)nc2s1 | 10.3 µM |
| CCc1nn2c(/C=N/NC(N)=S)c(-c3ccccc3)nc2s1 | 20.9 µM |
| CCOC(=O)CSc1nn2c(/C=N/N=C3/NC(=O)C(CC)S3)c(-c3ccccc3)nc2s1 (stereo not given) | 9.2 µM |
| CCc1nn2c(/C=N/N=C3/NC(=O)C(CCOC(C)=O)S3)c(-c3ccccc3)nc2s1 (stereo not given) | 11.8 µM |
| CCc1nn2c(/C=N/N=c3/[nH]c(-c4ccc([N+](=O)[O-])cc4)cs3)c(-c3ccc(Br)cc3)nc2s1 | 9.2 µM |
| CCOC(=O)c1s/c(=N\N=C\c2c(-c3ccc([N+](=O)[O-])cc3)nc3sc(CC)nn23)[nH]c1C | > 20 µM |
| CCc1nn2c(/C=N/NC(N)=S)c(-c3ccc([N+](=O)[O-])cc3)nc2s1 | > 25 µM |
| C=CCSc1nn2c(C=O)c(-c3ccccc3)nc2s1 | 23.4 µM |
| CCc1nn2c(C=O)c(-c3ccccc3)nc2s1 | > 40 µM |
| CCc1nn2c(/C=N/N=C3\SC(CC)C(=O)N3c3ccc(O)cc3)c(-c3ccccc3)nc2s1 (stereo not given) | > 20 µM |
| CCOC(=O)c1s/c(=N\N=C\c2c(-c3ccc(Br)cc3)nc3sc(CC)nn23)[nH]c1C | 7.4 µM |
| CCc1nn2c(/C=N/NC(N)=S)c(-c3ccc(Br)cc3)nc2s1 | > 25 µM |
| C=CCSc1nn2c(/C=N/NC(=S)Nc3ccc(O)cc3)c(-c3ccccc3)nc2s1 | > 50 µM |
| CCc1nn2c(/C=N/N=C3/NC(=O)C(C)S3)c(-c3ccccc3)nc2s1 (stereo not given) | > 25 µM |
| O=C1CS/C(=N\N=C\c2c(-c3ccc(Cl)cc3)[nH]c3ccccc23)N1Cc1ccco1 | 7.31 µM |
| C=CCSc1nn2c(/C=N/N=C3/NC(=O)C(CC)S3)c(-c3ccccc3)nc2s1 (stereo not given) | 20.6 µM |
| C=CCSc1nn2cc(-c3ccccc3)nc2s1 | 27.2 µM |
| CCc1nn2c(/C=N/N=C3\SCC(=O)N3c3ccc(O)cc3)c(-c3ccccc3)nc2s1 | 9.2 µM |
| CCc1nn2cc(-c3ccccc3)nc2s1 | > 40 µM |
| CCc1nn2c(/C=N/NC(=S)Nc3ccc(O)cc3)c(-c3ccc([N+](=O)[O-])cc3)nc2s1 | 14.8 µM |
| C=CCSc1nn2c(/C=N/N=C3\SC(C)C(=O)N3c3ccc(O)cc3)c(-c3ccccc3)nc2s1 (stereo not given) | > 20 µM |
| CCc1nn2c(/C=N/N=C3/NC(=O)C(CC)S3)c(-c3ccc(Br)cc3)nc2s1 (stereo not given) | 13.8 µM |
| CCc1nn2c(/C=N/N=C3/NC(=O)C(CCOC(C)=O)S3)c(-c3ccc([N+](=O)[O-])cc3)nc2s1 (stereo not given) | 16.2 µM |
| CCOC(=O)CSc1nn2cc(-c3ccccc3)nc2s1 | > 30 µM |
| CCc1nn2c(/C=N/N=C3/NC(=O)C(CC)S3)c(-c3ccc([N+](=O)[O-])cc3)nc2s1 (stereo not given) | > 20 µM |

Stronger by IC50, values ahead:

| IC50 | Compound |
| --- | --- |
| 6.2 µM | CCC1S/C(=N\N=C\c2c(-c3ccc([N+](=O)[O-])cc3)[nH]c3ccccc23)NC1=O (stereo not given) |
| 2.6 µM | CCc1nn2c(/C=N/N=c3\scc(-c4ccc([N+](=O)[O-])cc4)n3-c3ccc(O)cc3)c(-c3ccc([N+](=O)[O-])cc3)nc2s1 |
| 1.35 µM | CC1S/C(=N\N=C\c2c(-c3ccc(Br)cc3)[nH]c3ccccc23)NC1=O (stereo not given) |
| 3.9 µM | C=CCSc1nn2c(/C=N/N=C3/NC(=O)CS3)c(-c3ccccc3)nc2s1 |
| 0.594 µM | CCc1nn2c(/C=N/N=c3\scc(-c4ccc(Br)cc4)n3-c3ccc(O)cc3)c(-c3ccc([N+](=O)[O-])cc3)nc2s1 |
| 4.7 µM | CC1S/C(=N\N=C\c2c(-c3ccc([N+](=O)[O-])cc3)[nH]c3ccccc23)NC1=O (stereo not given) |
| 1.5 µM | CCc1nn2c(/C=N/N=C3\SC(CC)C(=O)N3c3ccc(O)cc3)c(-c3ccc(Br)cc3)nc2s1 (stereo not given) |
| 4.8 µM | CCc1nn2c(/C=N/N=C3\SC(C)C(=O)N3c3ccc(O)cc3)c(-c3ccccc3)nc2s1 (stereo not given) |
| 3.34 µM | O=C1N/C(=N/N=C/c2c(-c3ccc(Br)cc3)[nH]c3ccccc23)SC1CCO (stereo not given) |
| 0.74 µM | CCOC(=O)c1sc(N/N=C/c2c(-c3ccc([N+](=O)[O-])cc3)[nH]c3ccccc23)nc1C |
| 1.71 µM | CCC1S/C(=N\N=C\c2c(-c3ccc(Cl)cc3)[nH]c3ccccc23)N(Cc2ccco2)C1=O (stereo not given) |
| 1.17 µM | CC1S/C(=N\N=C\c2c(-c3ccc(Cl)cc3)[nH]c3ccccc23)N(c2ccc(O)cc2)C1=O (stereo not given) |
| 1.5 µM | CCC1S/C(=N\N=C\c2c(-c3ccc(Br)cc3)[nH]c3ccccc23)NC1=O (stereo not given) |
| 6 µM | O=[N+]([O-])c1ccc(-c2[nH]c3ccccc3c2/C=N/Nc2nc(-c3ccccc3)cs2)cc1 |
| 2.7 µM | CCc1nn2c(/C=N/N=C3\SC(CCOC(C)=O)C(=O)N3c3ccc(O)cc3)c(-c3ccccc3)nc2s1 (stereo not given) |
| 3 µM | CCc1nn2c(/C=N/N=c3\scc(-c4ccccc4)n3-c3ccc(O)cc3)c(-c3ccccc3)nc2s1 |
| 4.4 µM | C=CCSc1nn2c(/C=N/N=C3/NC(=O)C(C)S3)c(-c3ccccc3)nc2s1 (stereo not given) |
| 1.5 µM | CCc1nn2c(/C=N/NC(=S)Nc3ccc(O)cc3)c(-c3ccc(Br)cc3)nc2s1 |

| IC50 | Compound |
| --- | --- |
| 1.5 µM | O=[N+]([O-])c1ccc(-c2[nH]c3ccccc3c2/C=N/N=c2\scc(-c3ccc([N+](=O)[O-])cc3)n2-c2ccc(O)cc2)cc1 |
| 1.5 µM | CCc1nn2c(/C=N/N=C3\SC(C)C(=O)N3c3ccc(O)cc3)c(-c3ccc(Br)cc3)nc2s1 (stereo not given) |
| 1.59 µM | CC(=O)OCCC1S/C(=N\N=C\c2c(-c3ccc(Cl)cc3)[nH]c3ccccc23)N(Cc2ccco2)C1=O (stereo not given) |
| 1.42 µM | CCC1S/C(=N\N=C\c2c(-c3ccc(Cl)cc3)[nH]c3ccccc23)NC1=O (stereo not given) |
| 2.6 µM | CCc1nn2c(/C=N/NC(=S)Nc3ccc(O)cc3)c(-c3ccccc3)nc2s1 |
| 1.71 µM | CC1S/C(=N\N=C\c2c(-c3ccc(Cl)cc3)[nH]c3ccccc23)N(Cc2ccco2)C1=O (stereo not given) |
| 1.36 µM | CC(=O)OCCC1S/C(=N\N=C\c2c(-c3ccc(Br)cc3)[nH]c3ccccc23)NC1=O (stereo not given) |
| 1 µM | C=CCSc1nn2c(/C=N/N=C3\SC(CCOC(C)=O)C(=O)N3c3ccc(O)cc3)c(-c3ccccc3)nc2s1 (stereo not given) |
| 4.4 µM | CCc1nn2c(/C=N/N=c3/[nH]c(-c4ccc([N+](=O)[O-])cc4)cs3)c(-c3ccc([N+](=O)[O-])cc3)nc2s1 |
| 1.34 µM | CC(=O)OCCC1S/C(=N\N=C\c2c(-c3ccc(Cl)cc3)[nH]c3ccccc23)NC1=O (stereo not given) |
| 1.52 µM | Clc1ccc(-c2[nH]c3ccccc3c2/C=N/Nc2nc(-c3ccc(Br)cc3)cs2)cc1 |
| 2.7 µM | CCOC(=O)c1s/c(=N\N=C\c2c(-c3ccccc3)nc3sc(CC)nn23)[nH]c1C |
| 6.1 µM | C=CCSc1nn2c(/C=N/NC(N)=S)c(-c3ccccc3)nc2s1 |
| 3.7 µM | CCc1nn2c(/C=N/N=C3/NC(=O)C(CC)S3)c(-c3ccccc3)nc2s1 (stereo not given) |
| 3.2 µM | CCc1nn2c(/C=N/N=C3/NC(=O)C(CCOC(C)=O)S3)c(-c3ccc(Br)cc3)nc2s1 (stereo not given) |
| 3.9 µM | CCOC(=O)CSc1nn2c(/C=N/N=C3/NC(=O)C(C)S3)c(-c3ccccc3)nc2s1 (stereo not given) |
| 1 µM | CCOC(=O)c1s/c(=N\N=C\c2c(-c3ccc(Br)cc3)nc3sc(CC)nn23)n(-c2ccc(O)cc2)c1C |
